# Test results: ChEMBL document CHEMBL3351274, “Sensitization of tumor necrosis factor-related apoptosis-inducing ligand (TRAIL)-resistant primary prostate cancer cells by isoegomaketone from Perilla frutescens” (J Nat Prod, 2014)
# Columns and labels:
# [1] = Sensitization of TRAIL-induced cytotoxicity against human RWPE1 cells assessed as cell viability at 20 uM after 24 hrs by SRB assay; format: cell-based; conditions: rwpe-1, 24 h
# Summary of the method: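 Cells seeded at 5 × 10^4 cells/mL, grown in DMEM with 10% FBS, and given the compound with or without 100 ng/mL TRAIL for 24 h at 37 °C, 5% CO2. RWPE-1 tested at 20 μM. Cells fixed in 12% TCA for 1 h at 4 °C, stained 1 h with 0.4% SRB, washed in 1% acetic acid, dye dissolved in 10 mM Tris and absorbance read. Three experiments, means ± SD.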
# [2] = Induction of ROS generation in human RC-58T/h/SA#4 cells at 40 uM after 30 mins by flow cytometry (reference value: 1.9%); format: functional
# [3] = Induction of apoptosis in human RC-58T/h/SA#4 cells assessed as DR5 expression at 2.5 uM after 24 hrs by immunoblotting analysis relative to untreated control; format: functional
# [4] = Induction of apoptosis in human RC-58T/h/SA#4 cells assessed as DR5 expression at 10 uM after 24 hrs by immunoblotting analysis relative to untreated control; format: functional
# [5] = Induction of apoptosis in human RC-58T/h/SA#4 cells assessed as CHOP expression at 20 uM after 3 hrs by immunoblotting analysis relative to untreated control; format: functional
# Summary of the method: (§1)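 RC-58T/h/SA#4 cells seeded at 5 × 10^4 cells/mL and cultured 24 h, then given compound across a concentration series or at fixed dose over a time course. Lysates were quantified by BCA. 10 μg protein/lane run on 12% SDS-PAGE and transferred to nitrocellulose. Blots probed for p53, CHOP and β-actin with HRP secondary and ECL.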
# [6] = Induction of ROS generation in human RC-58T/h/SA#4 cells at 10 uM after 30 mins by flow cytometry (reference value: 1.9%); format: functional
# [7] = species on record: Homo sapiens; test: Induction of apoptosis in human RC-58T/h/SA#4 cells assessed as cytochrome C level in mitochondria at 20 uM after 24 hrs by immunoblotting analysis relative to untreated control; format: functional, cell-based
# Summary of the method: (§2)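 Cells grown in DMEM/10% FBS at 37 °C, 5% CO2, then treated 24 h with compound (20 μM) with or without TRAIL (100 ng/mL). Whole lysates were used for Bax and Bcl-2. Cytosolic and mitochondrial fractions were prepared with a mitochondria isolation kit for AIF and cytochrome c. Blotting used 10 μg protein/lane, 12% SDS-PAGE, nitrocellulose, overnight primary antibody at 4 °C and ECL detection.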
# [8] = species on record: Homo sapiens; test: Sensitization of TRAIL-induced apoptosis in human RC-58T/h/SA#4 cells assessed as cytochrome C level in mitochondria at 20 uM after 24 hrs by immunoblotting analysis relative to untreated control; format: functional, cell-based
# Summary of the method: (§3)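 Cells given 20 μM compound and/or 100 ng/mL TRAIL for 24 h. Mitochondrial and cytosolic fractions prepared with a mitochondria isolation kit. Fractions resolved by 12% SDS-PAGE at 10 μg/lane and immunoblotted with anti-cytochrome c or anti-AIF overnight at 4 °C, then HRP secondary and ECL detection.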
# [9] = Induction of apoptosis in human RC-58T/h/SA#4 cells assessed as DR4 expression at 5 uM after 24 hrs by immunoblotting analysis relative to untreated control; format: functional
# [10] = Induction of apoptosis in human RC-58T/h/SA#4 cells assessed as procaspase-8 activation at 20 uM after 24 hrs by immunoblotting analysis relative to untreated control; format: functional
# Summary of the method: (§4)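 Cells seeded at 5 × 10^4 cells/mL and cultured 24 h, then given 20 μM compound and/or 100 ng/mL TRAIL for 24 h. Whole-cell lysate made in Tris/NaCl/EDTA/NaF/pyrophosphate/PMSF/aprotinin buffer, 30 min on ice, protein measured by BCA. 12% SDS-PAGE at 10 μg/lane, nitrocellulose blot, primary antibodies (caspase-3, -8, -9, Bax, Bcl-2, PARP) overnight at 4 °C, HRP secondary, ECL.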
# [11] = Sensitization of TRAIL-induced apoptosis in human RC-58T/h/SA#4 cells assessed as procaspase-9 activation at 20 uM after 24 hrs by immunoblotting analysis in presence of Dr5 Fc chimera relative to untreated control; format: functional
# Summary of the method: (§5)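 Cells pretreated 2 h with 100 ng/mL DR5 Fc chimera, then given 20 μM compound and/or 100 ng/mL TRAIL for 24 h. Total lysates immunoblotted (12% SDS-PAGE, nitrocellulose) for caspase-3, -8, -9 and PARP cleavage, with HRP secondary and ECL detection.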
# [12] = Sensitization of TRAIL-induced apoptosis in human RC-58T/h/SA#4 cells assessed as accumulation at Sub-G1 phase at 20 uM after 24 hrs by annexin-V/propidium iodide staining-based flow cytometry in presence of pan-caspase inhibitor z-VAD-fmk (reference value: 4.8%); format: functional
# [13] = Induction of apoptosis in human RC-58T/h/SA#4 cells assessed as p53 expression at 20 uM after 24 hrs by immunoblotting analysis relative to untreated control; format: functional; summary of the method: as §1
# [14] = Induction of apoptosis in human RC-58T/h/SA#4 cells assessed as cytochrome C level in cytosol at 20 uM after 24 hrs by immunoblotting analysis relative to untreated control; format: functional; summary of the method: as §2
# [15] = Sensitization of TRAIL-induced apoptosis in human RC-58T/h/SA#4 cells assessed as procaspase-8 activation at 20 uM after 24 hrs by immunoblotting analysis in presence of Dr5 Fc chimera relative to untreated control; format: functional; summary of the method: as §5
# [16] = Induction of apoptosis in human RC-58T/h/SA#4 cells assessed as DR5 expression at 40 uM after 24 hrs by immunoblotting analysis relative to untreated control; format: functional
# [17] = Sensitization of TRAIL-induced apoptosis in human RC-58T/h/SA#4 cells assessed as Bcl-2 activation at 20 uM after 24 hrs by immunoblotting analysis relative to untreated control; format: functional; summary of the method: as §4
# [18] = species on record: Homo sapiens; test: Sensitization of TRAIL-induced apoptosis in human RC-58T/h/SA#4 cells assessed as AIF level in mitochondria at 20 uM after 24 hrs by immunoblotting analysis relative to untreated control; format: functional, cell-based; summary of the method: as §3
# [19] = species on record: Homo sapiens; test: Induction of apoptosis in human RC-58T/h/SA#4 cells assessed as CHOP expression at 2.5 to 40 uM by immunoblotting analysis relative to untreated control; format: functional, cell-based; conditions: TDE = time-dependent effect; summary of the method: as §1
# [20] = Sensitization of TRAIL-induced apoptosis in human RC-58T/h/SA#4 cells assessed as procaspase-9 activation at 20 uM after 24 hrs by immunoblotting analysis relative to untreated control; format: functional; summary of the method: as §4
# [21] = Induction of apoptosis in human RC-58T/h/SA#4 cells assessed as p53 expression at 20 uM after 3 hrs by immunoblotting analysis relative to untreated control; format: functional; summary of the method: as §1
# [22] = Induction of apoptosis in human RC-58T/h/SA#4 cells assessed as DR4 expression at 20 uM after 12 hrs by immunoblotting analysis relative to untreated control; format: functional
smiles,measurement,setting,value
CC(C)/C=C/C(=O)c1ccoc1,Activity,[1],Toxic
same,Activity,[2],2.5%
same,Ratio,[3],1
same,Ratio,[4],1.2
same,Ratio,[5],1
same,Activity,[6],2%
same,Ratio,[7],1.2
same,Ratio,[8],0.5
same,Ratio,[9],1.1
same,Ratio,[10],1.2
same,Ratio,[11],1.1
same,Activity,[12],14.4%
same,Ratio,[13],2.3
same,Ratio,[14],0.9
same,Ratio,[15],0.8
same,Ratio,[16],1.3
same,Ratio,[17],0.5
same,Ratio,[18],0.3
same,Activity,[19],tde
same,Ratio,[20],0.5
same,Ratio,[21],1
same,Ratio,[22],1
